Data from ChEMBL document CHEMBL6071208, “Promoting Apoptosis in MCF-7 Cells via ROS Generation by Quinolino-triazoles Derived from One-Pot Telescopic Synthesis” (ACS Med Chem Lett, 2024).
Active and inactive are the calls of the source. The rule behind the calls is not given here.

Columns and labels:
[1] = system: MCF7; test: Cytotoxicity against human MCF7 cells assessed inhibition of cell proliferation measured for 24 hrs by MTT assay; assay type: functional, cell-based; conditions: MCF7, 24 h
Outline: (§1)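 MTT read-out of proliferation after 24 h exposure; MCF-7 breast cancer cells alongside noncancerous human embryonic kidney HEK-293 cells. IC50 in μM taken as the average ± SD of three individual experiments.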

[2] = system: HEK293; test: Cytotoxicity against HEK293 cells assessed inhibition of cell proliferation measured after 24 hrs by MTT assay; assay type: toxicity, cell-based; conditions: human, hek293, 24 h; outline: as §1
[3] = system: MCF7; test: Induction of intracellular ROS generation in human MCF7 cells at 12 uM incubated for 24 hrs by DCFDA staining based fluorescence microscopic analysis; assay type: functional, cell-based
Outline: (§2)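 DCFDA-loaded MCF-7 cells imaged by fluorescence microscopy at 20× for qualitative ROS signal. Cisplatin serves as standard. Images represent three experiments. Scale bar 150 μm.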

[4] = system: MCF7; test: Induction of ROS production in human MCF7 cells assessed as increase in ROS level at 12 uM incubated for 24 hrs by DCFH-DA staining based flow cytometry analysis; assay type: functional, cell-based
Outline: (§3)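 Intracellular ROS measured with the H2DCFDA probe. Esterase-deacetylated dye is oxidised to fluorescent DCF (ex 498/em 522 nm). Flow cytometry gave the percentage of ROS-positive MCF-7 cells against untreated control, with cisplatin (5 μM) as positive control. Mean ± SD of three independent investigations.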

[5] = system: Mitochondrial membrane; test: Induction of mitochondrial membrane potential loss in human MCF7 cells assessed as increase in fluorescence intensity at 12 uM measured for 24 hrs by rhodamine-123 dye based flow cytometry analysis
Outline: (§4)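 MCF-7 cells stained with rhodamine-123. Flow cytometry gave the percentage of cells with mitochondrial membrane potential loss against the untreated basal control. Mean ± SD of three independent investigations.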

[6] = system: Mitochondrial membrane; test: Induction of mitochondrial membrane potential loss in human MCF7 cells assessed as increase in fluorescence intensity at 12 uM measured for 24 hrs by rhodamine-123 dye based flow cytometry analysis (reference value: 8%); outline: as §4
[7] = system: MCF7; test: Induction of apoptosis in human MCF7 cells assessed as increase in Bax mRNA expression at 12 uM measured for 24 hrs bt RT-PCR analysis; assay type: functional, cell-based
Outline: (§5)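 mRNA levels of Bax, Bad (pro-apoptotic) and Bcl-2 (anti-apoptotic) measured in treated MCF-7 cells relative to untreated control. Mean ± SD of three independent studies.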

[8] = system: MCF7; test: Induction of apoptosis in human MCF7 cells assessed as increase in Bad mRNA expression at 12 uM measured for 24 hrs bt RT-PCR analysis; assay type: functional, cell-based; outline: as §5
[9] = system: MCF7; test: Induction of apoptosis in human MCF7 cells assessed as decrease in Bcl-2 mRNA expression at 12 uM measured for 24 hrs bt RT-PCR analysis; assay type: functional, cell-based; outline: as §5
[10] = system: MCF7; test: Induction of DNA fragmentation in human MCF7 cells assessed as increase in condensed nuclei at 12 uM measured for 24 hrs by DAPI staining based fluorescence microscopic analysis; assay type: functional, cell-based
Outline: (§6)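 MCF-7 nuclei stained with DAPI after exposure, with cisplatin (5 μM) as reference. Fluorescence microscopy scored condensed and fragmented nuclei. Images represent three individual experiments. Scale bar 150 μm.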

[11] = system: MCF7; test: Induction of DNA fragmentation in human MCF7 cells assessed as increase in fragmented nuclei at 12 uM measured for 24 hrs by DAPI staining based fluorescence microscopic analysis; assay type: functional, cell-based; outline: as §6
[12] = Drug localization in human MCF7 cells at 12 uM incubated for 24 hrs by DAPI staining based confocal fluorescence microscopic analysis; assay type: ADME, cell-based; conditions: mcf7, 24 h
[13] = system: MCF7; test: Induction of apoptosis in human MCF7 cells assessed as increase in number of necrotic cells at 12 uM incubated for 24 hrs by acridine orange/EtBr staining based fluorescence microscopic analysis
[14] = system: MCF7; test: Induction of apoptosis in human MCF7 cells assessed as increase in number of late apoptotic cells at 12 uM incubated for 24 hrs by acridine orange/EtBr staining based fluorescence microscopic analysis
[15] = system: MCF7; test: Induction of intracellular ROS generation in human MCF7 cells at 10 uM incubated for 24 hrs by DCFDA staining based fluorescence microscopic analysis; assay type: functional, cell-based; outline: as §2
[16] = system: MCF7; test: Induction of ROS production in human MCF7 cells assessed as increase in ROS level at 10 uM incubated for 24 hrs by DCFH-DA staining based flow cytometry analysis; assay type: functional, cell-based; outline: as §3
[17] = system: MCF7; test: Induction of apoptosis in human MCF7 cells assessed as increase in early apoptotic cells at 10 uM incubated for 24 hrs by acridine orange/EtBr staining based fluorescence microscopic analysis; assay type: functional, cell-based
Outline: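 Acridine orange/ethidium bromide dual staining of MCF-7 cells, with cisplatin (5 μM) as reference. Fluorescence microscopy classified cells as live (green nuclei), early apoptotic, late apoptotic or necrotic (orange-red nuclei). Images represent three independent experiments.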

[18] = system: Mitochondrial membrane; test: Induction of mitochondrial membrane potential loss in human MCF7 cells assessed as increase in fluorescence intensity at 10 uM measured for 24 hrs by rhodamine-123 dye based flow cytometry analysis; outline: as §4
[19] = system: Mitochondrial membrane; test: Induction of mitochondrial membrane potential loss in human MCF7 cells assessed as increase in fluorescence intensity at 10 uM measured for 24 hrs by rhodamine-123 dye based flow cytometry analysis (reference value: 8%); outline: as §4
[20] = system: MCF7; test: Induction of apoptosis in human MCF7 cells assessed as increase in Bax mRNA expression at 10 uM measured for 24 hrs bt RT-PCR analysis; assay type: functional, cell-based; outline: as §5
[21] = system: MCF7; test: Induction of apoptosis in human MCF7 cells assessed as increase in Bad mRNA expression at 10 uM measured for 24 hrs bt RT-PCR analysis; assay type: functional, cell-based; outline: as §5
[22] = system: MCF7; test: Induction of apoptosis in human MCF7 cells assessed as decrease in Bcl-2 mRNA expression at 10 uM measured for 24 hrs bt RT-PCR analysis; assay type: functional, cell-based; outline: as §5
[23] = system: MCF7; test: Induction of DNA fragmentation in human MCF7 cells assessed as increase in condensed nuclei at 10 uM measured for 24 hrs by DAPI staining based fluorescence microscopic analysis; assay type: functional, cell-based; outline: as §6
[24] = system: MCF7; test: Induction of DNA fragmentation in human MCF7 cells assessed as increase in fragmented nuclei at 10 uM measured for 24 hrs by DAPI staining based fluorescence microscopic analysis; assay type: functional, cell-based; outline: as §6
[25] = Drug localization in cytoplasm of human MCF7 cells assessed as increase in red fluorescence at 10 uM incubated for 24 hrs by DAPI staining based confocal fluorescence microscopic analysis; assay type: ADME, subcellular; conditions: mcf7, 24 h
[26] = Drug localization in nucleus of human MCF7 cells assessed as increase in red fluorescence at 10 uM incubated for 24 hrs by DAPI staining based confocal fluorescence microscopic analysis; assay type: ADME, subcellular; conditions: mcf7, 24 h

CCOC(=O)c1n[nH]nc1-c1cc2ccc(C)cc2nc1Oc1ccc(C)cc1
IC50 [1]: 42.5 µM

Cc1ccc(Oc2nc3ccccc3cc2-c2n[nH]nc2C(N)=O)cc1
IC50 [1]: 62.5 µM

CCOC(=O)c1n[nH]nc1-c1cc2ccccc2nc1Oc1ccccc1
IC50 [1]: 90 µM

CCOC(=O)c1n[nH]nc1-c1cc2ccc(C)cc2nc1Oc1ccc(C#N)cc1
IC50 [1]: 19 µM

NC(=O)c1n[nH]nc1-c1cc2ccccc2nc1Oc1ccc(I)cc1
IC50 [1]: 17.5 µM

NC(=O)c1n[nH]nc1-c1cc2ccccc2nc1Oc1ccc(Br)cc1
IC50 [1]: 12 µM | Activity [2]: Non-Toxic | Activity [3]: Active | Activity [4]: Active | Activity [5]: Active | Activity [6]: 14% | Activity [7]: Active | Activity [8]: Active | Activity [9]: Active | Activity [10]: Active | Activity [11]: Active | Drug uptake [12]: Not Active | Activity [13]: Active | Activity [14]: Active

CCOC(=O)c1n[nH]nc1-c1cc2ccc(C)cc2nc1Oc1ccc(I)cc1
IC50 [1]: 20 µM

CCOC(=O)c1n[nH]nc1-c1cc2cc(C)c(C)cc2nc1Oc1ccc(C#N)cc1
IC50 [1]: 65 µM

CCOC(=O)c1n[nH]nc1-c1cc2ccccc2nc1Oc1ccc(C)cc1
IC50 [1]: 53 µM

N#Cc1ccc(Oc2nc3ccccc3cc2-c2n[nH]nc2C(N)=O)cc1
IC50 [1]: 10 µM | Activity [2]: Non-Toxic | Activity [15]: Active | Activity [16]: Active | Activity [17]: Active | Activity [18]: Active | Activity [19]: 23% | Activity [20]: Active | Activity [21]: Active | Activity [22]: Active | Activity [23]: Active | Activity [24]: Active | Drug uptake [25]: Active | Drug uptake [26]: Active
